High-throughput results from PubChem BioAssay.
MrgX1 antagonist: antagonists of human MrgX1 receptor, primary screen, HEK293 cells, Fluo-4 calcium flux; BAM8-22 antagonism; stronger effect = lower value; AID 588676, 2011; 310,000 compounds, 1.3% hits; Mas-related G-protein coupled receptor member X1 (Homo sapiens), Q96LB2; B-score at 10 µM;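 active means calcium-response B-score plate-corrected more than 3 library SD below zero, starting fluorescence within 5 deviations, no agonist response on first addition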;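 further: peak minus trough fluorescence over baseline after final BAM8-22 challenge near maximal dose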
Target sequence (Q96LB2 whole entry, looked up): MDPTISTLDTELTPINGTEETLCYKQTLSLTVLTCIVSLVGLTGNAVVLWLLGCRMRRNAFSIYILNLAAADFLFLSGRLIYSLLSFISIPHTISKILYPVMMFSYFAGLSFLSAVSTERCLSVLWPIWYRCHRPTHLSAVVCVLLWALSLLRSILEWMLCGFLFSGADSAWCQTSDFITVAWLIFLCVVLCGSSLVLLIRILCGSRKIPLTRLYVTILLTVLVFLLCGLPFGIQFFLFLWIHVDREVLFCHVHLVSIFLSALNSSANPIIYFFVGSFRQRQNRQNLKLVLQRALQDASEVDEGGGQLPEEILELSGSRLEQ
MrgX1 agonist: agonists of human MrgX1 receptor, primary screen, HEK293 cells, Fluo-4 calcium flux; Mas-related G-protein coupled receptor member X1 (Homo sapiens), Q96LB2; Fluo-4 calcium fluorescence, agonist mode; stronger effect = higher value; B-score at 10 µM; 310,000 compounds, 0.44% hits;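 active means calcium response B-score plate-corrected fluorescence ratio at least 3 library SD, with starting fluorescence B-score inside 5 SD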
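Test system: HEK293 cells stably expressing human MrgX1 receptor; amount: 15,000 cells per well; doses: compound delivered in addition one of three; times: overnight plating before 1 h dye loading; detection: Fluo-4 NW calcium-flux fluorescence, kinetic read; read-out basis: B-scored fluorescence response ratio; controls: positive and negative controls per plate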
RGS4 inh: RGS4 inhibitors, primary screen, cell-based, HEK293 M3R inducible RGS4, calcium flux | Fluo-4 calcium flux; stronger effect = higher value; triggered by carbachol at its EC20 | 310,000 compounds, 0.45% hits | B-score at 10 µM;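 active means B-score, a plate-corrected calcium signal, over three deviations above library mean, with baseline fluorescence within five deviations of library mean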;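 further: RGS4 expression induced by doxycycline in cells with stable M3 receptor; B-score is computed from the integrated fluorescence ratio over baseline after carbachol; higher B-score means a larger calcium signal and so more RGS4 inhibition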
Target sequence (P49798 whole entry, looked up): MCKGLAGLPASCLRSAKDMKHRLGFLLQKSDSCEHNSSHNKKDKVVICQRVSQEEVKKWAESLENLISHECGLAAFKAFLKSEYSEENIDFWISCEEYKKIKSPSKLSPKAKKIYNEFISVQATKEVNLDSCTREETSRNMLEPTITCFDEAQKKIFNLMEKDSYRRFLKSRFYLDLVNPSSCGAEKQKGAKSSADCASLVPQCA
RGS4 pot: RGS4 potentiators or activators, primary screen, cell-based, HEK293 M3R inducible RGS4, calcium flux; 310,000 compounds, 0.92% hits; AID 463111, 2010; B-score at 10 µM; carbachol calcium flux Fluo4; stronger effect = lower value;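 active means B-score of the integrated calcium signal more than 4 SD below the library mean, with starting fluorescence not abnormally high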;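 further: negative B-score means reduced calcium response which marks RGS4 activation or potentiation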
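Also added: carbachol at ECmax as muscarinic agonist stimulus; Assay system: HEK293 cells with stable M3R and inducible RGS4; Timing: overnight RGS4 induction, 30 min dye load 37 °C, 20 min compound RT; Measured by: Fluo4-AM (2 µM) calcium-flux fluorescence, kinetic read.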
MrgX1 allo act: positive allosteric modulators of MrgX1, primary screen, HEK293 cells, Fluo-4 calcium flux; Mas-related G-protein coupled receptor member X1 (Homo sapiens), Q96LB2; FDSS; stronger effect = higher value; B-score at 10 µM; 310,000 compounds, 0.63% hits; AID 588675, 2011;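 active means plate-corrected calcium response at least 3 library SD above typical, normal starting fluorescence, not activating the receptor alone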;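 further: compound read alongside a low EC10 to EC30 dose of BAM8-22 agonist; peak minus trough fluorescence over baseline measured at the second addition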
KCC2 mod: KCC2 cotransporter modulators, thallium flux, primary screen, cell-based, HEK293 KCC2, FluoZin-2 fluorescence, MLSMR; Solute carrier family 12 member 5 (Homo sapiens), Q9H2X9; KCC2 cells, thallium flux FluoZin-2 fluorescence; B-score of Tl+ flux slope (higher = more flux/activation; lower = inhibition) at 10 µM; 190,000 compounds, 2.2% hits; AID 1456, 2008;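 active means thallium flux slope and its plate-corrected score both differing from the plate sample mean at a set confidence after two filtering rounds, in either direction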;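 further: slope of fluorescence scaled to starting intensity during 10 to 20 s after thallium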
RGS4 inh valid: enhanced carbachol calcium response, M3R/RGS4 cells, RGS4 inhibitor project, cell-based, validation screen, HEK293 M3R/RGS4, calcium flux; carbachol calcium Fluo-4 fluorescence; carbachol added at its EC20; 0 = buffer wells, 100 = carbachol control; shares compounds with RGS4 inh; 1,700 compounds, 65% hits; calcium response, % at 10 µM; AID 492999, 2010;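 active means duplicate-averaged calcium response above the buffer-only control mean plus 5 SD of those controls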;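 further: integrated fluorescence ratio F max minus min over baseline F0; higher response in RGS4-induced cells means RGS4 inhibition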
M3R Ca ctr: carbachol calcium response in non-induced M3R cells, confirmation, counter-screen for RGS4 inhibitor project, cell-based, HEK293 M3R | 1,900 compounds, 20% hits | carbachol calcium Fluo-4; submaximal (EC20) carbachol stimulus; buffer wells 0%, carbachol control wells 100% | shares compounds with RGS4 inh | activity (percent), % at 10 µM; call rule not given here;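 further: RGS4 induction absent so cells express M3R without RGS4; higher means more calcium signal and flags a non-specific hit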
RGS4 inh ctr2: second counter-screen for RGS4 inhibitors: non-induced cells without carbachol. shares compounds with RGS4 inh. HEK293 M3R/RGS4 non-induced, Fluo-4 calcium, no carbachol; normalised: buffer wells 0%, carbachol wells 100%. calcium response (agonist-mode artifact), % at 10 µM. 1,900 compounds, 22% hits;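 active means duplicate-averaged calcium rise in uninduced cells above buffer wells' mean plus 5 SD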
Starred values were filed as active, the others as inactive; i = inactive; · = no result given. An excerpt weighted towards active compounds, which were near 4.7% of everything screened.

SMILES | MrgX1 antagonist | MrgX1 agonist | RGS4 inh | RGS4 pot | MrgX1 allo act | KCC2 mod | RGS4 inh valid | M3R Ca ctr | RGS4 inh ctr2
O=C1NC(=O)N(CCc2ccc(F)cc2)C(=O)/C1=C/c1cccs1 | i | i | i | i | i | 0.296 | · | i | i
COc1ccc(CN2C(=O)NC(=O)/C(=C/c3ccc([N+](=O)[O-])s3)C2=O)cc1 | i | i | 8.89* | i | i | -0.753 | 29.0%* | i | i
CC(C)c1ccc(-n2c(O)c(C=NCCN3CCNCC3)c(=O)[nH]c2=S)cc1 | i | i | i | i | i | · | · | · | ·
CCOC(=O)C1CCCN(c2ccc([N+](=O)[O-])c3nonc23)C1 (stereo unspecified) | · | · | i | i | · | i | · | · | ·
C/C1=C\[C@@H](C)C/C=C/[C@H]2[C@@H]3O[C@]3(C)[C@@H](C)[C@H]3[C@H](Cc4c[nH]c5ccccc45)NC(=O)[C@]32C(=O)/C=C/C(=O)[C@@H]1O | i | i | 11.4* | i | 10.7* | 0.435 | 46.5%* | i | 17.5%*
O=C(Nc1ccc2ccccc2c1)N1C[C@H]2C[C@@H](C1)c1cccc(=O)n1C2 | i | i | i | i | i | 0.496 | · | · | ·
Cc1nn(Cc2ccccc2)c(C)c1C=C1C(=O)NC(=O)NC1=O | i | i | i | i | i | 0.396 | i | i | i
C=C1C(=O)O[C@@H]2C[C@@H](C)[C@@H]3C=CC(=O)[C@@]3(C)[C@@H](O)[C@H]12 | i | i | 5.18* | i | i | -0.196 | 35.0%* | i | i
COc1ccc(N2C(=O)NC(=O)/C(=C/c3ccc([N+](=O)[O-])s3)C2=O)cc1 | i | i | 6.07* | i | i | 1.41 | 16.0%* | i | i
CCOc1ccc(N2C(=O)NC(=O)/C(=C\c3cc(OC)c(OC)cc3[N+](=O)[O-])C2=O)cc1 | i | i | i | i | i | 0.503 | · | · | ·
O=C(N/N=C/c1c(O)n(Cc2ccc(F)cc2)c(=O)[nH]c1=O)c1ccccc1O | i | i | i | i | i | -0.558 | i | i | i
COc1cccc(N2C(=O)NC(=O)/C(=C/c3ccc([N+](=O)[O-])s3)C2=O)c1 | i | i | 10.2* | i | i | -0.0752 | 20.5%* | 35.0%* | i
C[C@H]1CCCC(=O)CCC/C=C/c2cc(O)cc(O)c2C(=O)O1 | i | i | 8.18* | i | i | · | 35.0%* | i | i
O=C1/C(=C\c2ccc([N+](=O)[O-])cc2)N2CCC1CC2 | i | i | 5.91* | i | i | 1.08 | 5.0%* | i | i
Cc1ccc(-c2nc3ccccc3c(=O)n2-c2cc(C)ccn2)cc1 | i | i | i | i | i | 0.988 | · | · | ·
C=C(CO)CC1CC(O)[C@]2(C)OC3CC4OC5C[C@]6(C)O[C@]7(C)CCC8OC9C[C@]%10(C)OC%11C(C)=CC(=O)OC%11CC%10OC9C[C@@H](C)C8OC7CC6O[C@]5(C)C/C=C\C4OC3CC2O1 (stereo partly specified) | i | i | i | i | i | 0.863 | · | i | i
CCCCc1nc(N2CCNCC2)c(C#N)c2c1CSC(C)(C)C2 | i | i | i | i | i | 0.0341 | · | · | ·
CCc1ccccc1NC(=O)CNC1CCCCC1 | i | i | i | i | i | -0.889 | · | · | ·
O=c1[nH]c(O)c(/C=C2\C=Nc3ccc(OCc4ccccc4)cc32)c(=O)[nH]1 | i | i | i | i | i | · | · | · | ·
Fc1ccc(C[n+]2c(-c3ccccc3)cc(-c3ccccc3)cc2-c2ccccc2)cc1 | i | i | i | i | i | · | · | · | ·
C=CCN1C(=O)NC(=O)/C(=C/c2cc3c4c(c2)CCCN4CCC3)C1=O | i | i | i | i | i | -0.268 | · | · | ·
O=C1CN=C(c2ccccc2)c2c(sc3c2CCCC3)N1 | i | i | i | i | i | · | · | · | ·
O=C1NC(=S)NC(=O)C1=Cc1ccc2c(c1)CCN2CCCCl | i | i | 10.4* | i | i | 0.00288 | 42.5%* | i | i
COc1ccccc1N1C(=O)NC(=O)/C(=C/c2ccc([N+](=O)[O-])s2)C1=O | i | i | i | i | i | 0.895 | · | i | i
COc1ccc(N2C(=O)NC(=O)/C(=C\c3ccc([N+](=O)[O-])s3)C2=O)cc1 | i | i | 5.24* | i | i | 2.21 | 22.5%* | i | i
SMILES | MrgX1 antagonist | MrgX1 agonist | RGS4 inh | RGS4 pot | MrgX1 allo act | KCC2 mod | RGS4 inh valid | M3R Ca ctr | RGS4 inh ctr2
Cc1ccc(/C=C2/C(=O)NC(=O)N(CCc3ccc(F)cc3)C2=O)o1 | i | i | i | i | i | -0.231 | i | i | i
O=c1[nH]c(=O)n(-c2ccccc2)c(O)c1/C=C1/C(c2ccccc2)=Nc2ccccc21 | i | 42.3* | 9.13* | i | i | -0.878 | 30.5%* | i | 16.0%*
COc1cc(/C=C(/C)[N+](=O)[O-])ccc1OCc1ccccc1Cl | i | i | 31.3* | i | i | 0.039 | 10.5%* | i | 38.5%*
COc1ccc(C(=O)C2CCCN(Cc3cnc(C)s3)C2)cc1OC (stereo unspecified) | i | i | i | i | i | · | · | · | ·
O=C1NC(=O)N(Cc2ccc(F)cc2)C(=O)/C1=C\c1ccc([N+](=O)[O-])s1 | i | i | 6.28* | i | i | -0.0928 | 20.5%* | i | i
COc1ccc(Cn2c(O)c(/C=N/NC(=O)c3ccccc3O)c(=O)[nH]c2=O)cc1 | i | i | i | i | i | -0.216 | · | i | i
O=C(c1ccc(Cl)cc1)C1CCCN(Cc2cccc3ncccc23)C1 (stereo unspecified) | i | i | i | i | i | -0.841 | · | · | ·
COc1ccc(-c2cc(=O)oc3c(C)c(OC(C)C(=O)N4C[C@H]5C[C@@H](C4)c4cccc(=O)n4C5)ccc23)cc1 (stereo partly specified) | i | i | i | i | i | · | · | · | ·
